GASC-1 inh – human JMJD2C demethylase inhibition; Q9H3R0; AID 2099; GST-JMJD2C(1-420) H3K9me3 demethylation, DELFIA europium; actives 0.069% (n = 330,000); inhibition, % at 2.35 µM;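 active = more than half of a compound's replicate wells show inhibition beyond 50%, single wells judged on their own value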;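 note: signal counts dimethyl H3K9 product captured on neutravidin plate; 0% = median of DMSO wells and 100% = 0.3 times that DMSO median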
Target sequence (Q9H3R0 1-420 limits assumed): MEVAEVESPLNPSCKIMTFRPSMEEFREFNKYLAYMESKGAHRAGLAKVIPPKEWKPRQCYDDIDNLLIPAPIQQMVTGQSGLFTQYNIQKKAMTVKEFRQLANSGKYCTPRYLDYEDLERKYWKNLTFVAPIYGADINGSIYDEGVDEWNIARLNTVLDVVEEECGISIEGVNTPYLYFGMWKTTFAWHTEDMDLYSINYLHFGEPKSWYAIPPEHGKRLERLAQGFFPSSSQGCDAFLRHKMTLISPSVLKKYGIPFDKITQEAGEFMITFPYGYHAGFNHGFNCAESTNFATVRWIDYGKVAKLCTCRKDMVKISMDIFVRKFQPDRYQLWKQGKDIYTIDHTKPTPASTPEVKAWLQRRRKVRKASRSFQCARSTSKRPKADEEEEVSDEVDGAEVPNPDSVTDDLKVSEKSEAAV
NR2E3 ag-1 – NR2E3 (human) agonism | Q9Y5X4 | GST-NR2E3/biotin-RetCOR TR-FRET, 1536-well | inhibition of corepressor binding, % at 4.78 µM | actives 0.12% (n = 320,000) | AID 2300;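 active = percent inhibition above the cutoff of mean plus 3 SD of all tested compounds, set per screening campaign, cut at about 20% in these data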;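 note: 0% = DMSO wells and 100% = biotin wells as full block of FRET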
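Material – GST-tagged NR2E3 plus biotinylated RetCOR corepressor · Quantity – NR2E3 fusion 1.35 nM · Times – 5 h incubation at 4 °C · Medium – pH 7.5 Tris-based buffer · Technique – TR-FRET, Eu(K)-anti-GST donor, streptavidin-D2 acceptor, ex 340, em 617/671 nm · Benchmarks – high control biotin, low control 0.6% DMSO · Format – 1536-well plates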
NR2E3 ag-2 – agonists of human NR2E3 nuclear receptor. Q9Y5X4. CHO-S Gal4-NCOR/VP16-NR2E3 two-hybrid, luciferase. inhibition of corepressor binding, % at 3.98 µM. actives 0.35% (n = 360,000);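 active = inhibition above the mean of all tested compounds plus 3 SD, cut at about 70% in these data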;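 note: 0% = DMSO with NR2E3 transfected cells and 100% = cells lacking NR2E3 construct; higher means lower luciferase signal from less NR2E3 corepressor binding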
SMARCA2 activ – activators of SMARCA2 function; actives 1% (n = 370,000); activation, % at 9.1 µM; MG213 cells, MMTV-luciferase reporter, dexamethasone, overnight; in the data active = activation above about 7.8%;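 note: 0% = vehicle wells and 100% = reference activator wells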
DAX1 inh-1 – NR0B1 (DAX1) inhibition | inhibition, % at 6.75 µM | AID 504766 | HEK293 Gal4-DAX1 luciferase reporter, luminescence | actives 0.99% (n = 340,000) | P51843;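 active = inhibition above the mean over all tested compounds plus 3 SD, cut at about 4.2% in these data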;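 note: 0% = DAX1-transfected cells with DMSO and 100% = empty-vector control cells with DMSO; inhibition shows as a rise in luminescence from relieved DAX1 repression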
DAX1 inh-2 – inhibitors of DAX1 repression of SF-1 activated StAR promoter | HEK293T StAR-luciferase reporter, SF-1/DAX-1 repression relief | AID 652010 | inhibition, % at 6.8 µM | actives 1.1% (n = 370,000);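 active = inhibition above the mean over all tested compounds plus 3 SD, cut at about 3.6% in these data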;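 note: 0% = DAX-1 cells with DMSO and 100% = cells lacking DAX-1 with DMSO; higher inhibition means more luminescence from relief of DAX-1 repression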
* marks the source's active call; other numbers are inactive results; . = no result shown; ! = a repeat was not active. This is a sample that favours compounds with a hit; in the whole collection about 3.2% have one here.

SMILES	GASC-1 inh	NR2E3 ag-1	NR2E3 ag-2	SMARCA2 activ	DAX1 inh-1	DAX1 inh-2
Cc1cccc(NC(=O)C2CCN(S(=O)(=O)c3cccc4nsnc34)CC2)n1	52*	-2	8	-6	1	0
CC(=O)Nc1ccc(OCc2nnc(-c3ccc(Cl)cc3)o2)cc1	-1	5	-14	1	-1	1
CCCN(CCC)CCCNC(=O)c1cc2c(=O)n(C)c3ccccc3c2n1C	-13	-1	-12	0	7.8*	5.0*
O=C(NCCN1CCOCC1)C1CC(=O)N(c2ccc(F)cc2)C1 (stereo not drawn)	-6	0	-14	0	0	0
CC(C)C(=O)OCC(=O)Nc1ccc(N=Nc2ccccc2)cc1	-7	1	-90	5	3	3
COc1ccc(C(=O)NC2CC3CCCC(C2)N3Cc2ccccc2)cc1 (stereo not drawn)	60*	0	3	-2	-2	0
CCOc1ccc(OCC)c(NC(=O)c2ccc(CNc3c(N4CCCC4)c(=O)c3=O)cc2)c1	11	-2	8	-5	6.3*	0
CCOC(=O)N1CCC(N2C(=O)c3ccccc3C2Nc2ccc3c(C)cc(=O)oc3c2)CC1 (stereo not drawn)	-5	6	-9	0	5.4*	1
Cc1ccsc1/C=N\NC(=O)c1ccc2c(c1)OCO2	8	0	-75	1	2	4.0*
O=C(Cn1nnc(-c2ccc(N3CCOCC3)cc2)n1)c1ccccc1	.	.	.	-2	.	1
O=C(NCCc1c[nH]c2ccccc12)OCc1cn(Cc2ccc(F)c(F)c2)nn1	.	.	.	-2	.	0
CC1(C)C/C(=N\O)C(C(O)c2cccc([N+](=O)[O-])c2)C(C)(C)N1 (stereo not drawn)	8	-2	-35	-1	6.2*	0
CCCCc1nc2cc(C(=O)NC(C)c3cnn(C)c3)ccc2o1 (stereo not drawn)	-2	-1	-39	4	1	3.8*
Cc1ccc(NC(=O)c2cc3ccccc3cc2O)cc1	-3	-2	-209	-3	4.5*	1
CCCC/C(O)=C1\C(=O)CC(C)(C)CC1=Nc1ccc(N)cc1	-4	-2	-2	1	6.0*	1
CCCC(C(=O)NCC1CCCO1)N(C(=O)CNS(=O)(=O)c1ccccc1)c1ccc(F)cc1 (stereo not drawn)	0	3	-21	-2	4.6*	0
O=C(CNC(=O)c1ccc(Br)o1)Nc1ccc(N2CCCCCC2)cc1	.	.	-13	1	1	-1
Cc1ccc(C)c(OCC(O)CN2CCC(CN3C(=O)c4cccc5cccc(c45)C3=O)CC2)c1 (stereo not drawn)	-3	-2	-17	-4	-1	-1
CNC(=S)NNC(=O)c1sccc1C	-2	4	-15	4	-1	0
CC1(C(=O)Nc2cccc(C#N)c2)CCN1C(=O)CCc1ccccc1 (stereo not drawn)	.	.	34	-1	.	0
N=c1c2c(-c3ccccc3)c(-c3ccccc3)n(Cc3ccco3)c2ncn1Cc1ccccc1	-15	2	-15	2	0	-1
CCO[C@@H]1OC(C(N)=O)=C[C@H](C2CCCCC2)[C@H]1CCCO	3	0	10	0	4.3*	0
O=C(COCc1ccccc1)NC1CCCCN(Cc2cccc(Cl)c2)C1=O (stereo not drawn)	.	.	.	-2	.	1
CN(C)CC(=O)N[C@@H]1C[C@@H]2O[C@@H](CO)CC[C@@H]2O[C@@H]1CCc1ccc(C#Cc2ccccc2)cc1	.	.	.	-1	.	-1
O=C(N/N=C/c1cc(O)ccc1[N+](=O)[O-])c1ccc2c(c1)OCCO2	3	-1	-129	4	0	3.6*
SMILES	GASC-1 inh	NR2E3 ag-1	NR2E3 ag-2	SMARCA2 activ	DAX1 inh-1	DAX1 inh-2
Cc1cccc(NC(=O)Nc2nc3ncccn3c2-c2ccccc2)c1	.	.	.	-4	.	-2
COc1ccccc1NC(=O)OC(C)c1ccc(Cl)cc1 (stereo not drawn)	-1	-1	-35	-3	4.5*	0
CC(C)c1ccc(OCc2nc(-c3ccccn3)no2)c(Br)c1	-13	1	-118	1	0	4.1*
Cc1ccc(C(=O)NCC(=O)OC(C)C(=O)Nc2ccccc2[N+](=O)[O-])s1 (stereo not drawn)	-4	.	-13	-1	1	3.6*
COc1ccccc1NC(=O)CSc1nnc(Cn2c(=O)sc3ccccc32)n1C	0	0	-11	1	1	0
COc1ccc(/C=N/N=C2/SCC(=O)N2Cc2ccccc2)cc1	-38	0	-54	5	5.8*	1
CNC(=O)c1ccsc1NC(=O)c1ccc(S(=O)(=O)N2CCCc3ccccc32)cc1	13	0	-7	-4	-1	-3
C#CCNC(=O)c1cnn(-c2ccccc2)c1N	.	.	.	-1	.	0
O=C(CCn1nc(-c2ccccc2)ccc1=O)N1CCOCC1	15	0	-21	-1	-1	1
COc1cccc(CNC(=O)CN(C)S(=O)(=O)c2ccc(Br)s2)c1	-9	3	6	-1	10*	0
COc1cc([N+](=O)[O-])cc(/C=N/NC(=O)Cn2nccc2C)c1O	-1	-2	-6	3	6.0*	-1
Cc1csc(C(C#N)C(=O)c2cc3ccccc3o2)n1 (stereo not drawn)	-2	2	-121	3	-1	3.9*
COc1ccc2nc(Nc3ccc4c(c3)OCO4)sc2c1	-9	0	-121	4	1	2
Cc1ccc(C(=O)Nc2cnc3ccccc3c2)cc1	-10	-1	-104	-6	-6	-3
Nc1ccccc1-c1ccc(Cl)cc1	.	.	-11	0	-1	4.1*
COC(=O)c1cc2c(c3c4ccccc4n(S(=O)(=O)c4cccc(C)c4)c13)C(=O)N(Cc1ccc(N(C)C)cc1)C2	.	.	.	-5	.	-2
COc1ccc(NC(=O)c2cnn(-c3ccccc3)c2C)c(OC)c1	16	-2	-18	-2	1	0
COCCn1c(-c2ccco2)nc2nc3ccccc3nc21	9	3	-1	0	2	0
Cc1noc(C(=O)Nc2ccc(F)cc2F)c1Cl	6	.	-23	6	4.2*	0
CCOc1ccc(OCc2cccc(C(=O)N3CCCCCC3)c2)cc1	29	0	-212	5	-6	3.8*
C[C@@H]1CN([C@H](C)CO)C(=O)c2c(c3ccccc3n2C)-c2ccccc2CO[C@H]1CN(C)C(=O)c1cc(Cl)cc(Cl)c1	.	.	-27	-5	4.3*	0
Oc1ccc(-c2nccc(-c3cccs3)n2)cc1	0	0	-75	3	4.8*	2
CCCCOCCCNC(=O)C[C@H]1C[C@@]2(C(=O)OC)C(=C[C@H](C(C)C)O[C@@H]2C2CC2)N(CCC2=CCCCC2)C1=O	.	.	.	-2	.	0
Cc1cc(=O)[nH]c(SCC(=O)Nc2ccc(F)c(F)c2)n1	.	.	.	-3	.	0
CC1CC2CCCC(O)=C2C(=O)O1 (stereo not drawn)	.	.	-6	4	4.3*	-1
